Screening data from PubChem.
Most compounds without a hit are left out; they make up all but 1.7% or so of the library.
Scp-1 inhibitor – Scp-1 phosphatase inhibitors, primary screen, biochemical, colorimetric, uHTS | Carboxy-terminal domain RNA polymerase II polypeptide A small phosphatase 1 (Homo … | Recombinant Scp1, phosphopeptide, malachite green phosphate absorbance | inhibition, % at 20 µM | hit rate 0.88% among 340,000 | AID 493091, 2011;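 active means inhibition above about 50% at 20 µM, limit read from the data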;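 further: plate controls were DMSO wells with enzyme for no effect and wells lacking enzyme for full effect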
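Test system – truncated SCP-1 phosphatase (76-261aa) · Reagent – Phosphorylated 17-residue peptide substrate · Incubation – 45 min room-temperature reaction, 5 min colour, 30 min stabiliser · Detection – colorimetric phosphate reagent with accelerator and stabiliser, absorbance at 630 nm · Measure – % inhibition at 20 µM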
LMPTP block – LMPTP phosphatase inhibitors, primary screen, biochemical, fluorescence intensity, uHTS. Low molecular weight phosphotyrosine protein phosphatase (Homo sapiens), P24666. recombinant LMPTP-A, OMFP fluorogenic substrate. inhibition, % at 20 µM. hit rate 0.22% among 360,000. AID 651560, 2012;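 active means compounds that cut the enzyme signal by at least half of the control window in the single-dose screen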;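 further: plate controls were DMSO wells with enzyme plus substrate for no effect and substrate without enzyme for full effect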
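material = LMPTP-A | quantity = 0.625 nM enzyme | reagent = OMFP substrate, 400 µM final | buffer or medium = Bis-Tris pH 6.0, DTT, detergent | detection = endpoint fluorescence intensity from OMFP dephosphorylation | dosing = single 20 µM dose | read-out basis = % inhibition relative to no-enzyme and uninhibited control wells | control set = no-enzyme and uninhibited controls | timing = 50 min at room temperature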
DNMT1 block – human DNMT1 methyltransferase inhibitors, primary screen, biochemical, molecular beacon, fluorescence, HinP1I cleavage, uHTS; DNA (cytosine-5)-methyltransferase 1 (Homo sapiens), P26358; inhibition (reported as % activation of signal), % at 10 µM; hit rate 0.83% among 360,000; in the data active means inhibition above about 50%
Target sequence (P26358 504-1616 limits assumed): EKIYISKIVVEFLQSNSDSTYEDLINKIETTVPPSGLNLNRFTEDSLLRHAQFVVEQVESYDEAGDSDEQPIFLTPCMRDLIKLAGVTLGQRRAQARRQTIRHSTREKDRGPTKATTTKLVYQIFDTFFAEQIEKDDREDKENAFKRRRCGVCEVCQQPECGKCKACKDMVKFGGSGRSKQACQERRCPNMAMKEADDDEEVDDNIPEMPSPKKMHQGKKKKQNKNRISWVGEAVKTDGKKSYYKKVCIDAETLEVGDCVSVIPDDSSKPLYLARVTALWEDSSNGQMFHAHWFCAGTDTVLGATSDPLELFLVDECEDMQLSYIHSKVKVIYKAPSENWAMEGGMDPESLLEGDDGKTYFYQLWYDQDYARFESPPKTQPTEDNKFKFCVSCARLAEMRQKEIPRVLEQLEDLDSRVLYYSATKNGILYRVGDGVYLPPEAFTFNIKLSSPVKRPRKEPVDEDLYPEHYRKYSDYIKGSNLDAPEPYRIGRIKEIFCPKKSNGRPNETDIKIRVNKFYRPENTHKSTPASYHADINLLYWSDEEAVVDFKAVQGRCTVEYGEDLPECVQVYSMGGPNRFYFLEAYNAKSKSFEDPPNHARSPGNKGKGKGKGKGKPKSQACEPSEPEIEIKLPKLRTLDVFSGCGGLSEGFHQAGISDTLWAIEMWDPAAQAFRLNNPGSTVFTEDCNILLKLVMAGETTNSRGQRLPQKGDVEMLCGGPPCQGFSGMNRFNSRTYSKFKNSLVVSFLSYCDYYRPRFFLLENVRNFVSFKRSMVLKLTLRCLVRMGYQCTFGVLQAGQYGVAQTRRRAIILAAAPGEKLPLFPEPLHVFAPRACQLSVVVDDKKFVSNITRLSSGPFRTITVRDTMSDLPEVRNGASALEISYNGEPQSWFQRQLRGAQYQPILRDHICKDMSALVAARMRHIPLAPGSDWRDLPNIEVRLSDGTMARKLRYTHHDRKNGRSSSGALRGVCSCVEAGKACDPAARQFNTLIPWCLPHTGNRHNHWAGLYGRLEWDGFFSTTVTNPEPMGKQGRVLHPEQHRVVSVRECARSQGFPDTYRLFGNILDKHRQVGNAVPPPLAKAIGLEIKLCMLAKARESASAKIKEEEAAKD
SUMO1-SIM PPI – modulators of SUMO1 protein-protein interactions, primary screen, biochemical, uHTS; inhibition, % at 20 µM; hit rate 0.33% among 360,000; SUMO1 binding to a labelled peptide, TR-FRET, 1 h; Small ubiquitin-related modifier 1 (Homo sapiens), P63165; in the data active means inhibition above about 37%
STEP inh – STEP phosphatase inhibitors, primary screen, biochemical, fluorescence intensity, uHTS; Tyrosine-protein phosphatase non-receptor type 5 (Homo sapiens), P54829; recombinant STEP, OMFP fluorogenic substrate; inhibition, % at 20 µM; hit rate 0.25% among 360,000;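 active means inhibition at 20 µM, scaled per plate between control wells, above about 37%, limit read from the data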;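 further: 0% = DMSO with enzyme and substrate and 100% = substrate only without enzyme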
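material = STEP tyrosine phosphatase | reagent = fluorogenic phosphatase substrate OMFP at 25 µM final | doses = single compound dose of 20 µM, 1% DMSO final | schedule = 20 min reaction, room temperature, in the dark | measured by = fluorescence, 480/540 nm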
* marks the source's active call; other numbers are inactive results; . = no result given; + = active, no number.

SMILES	Scp-1 inhibitor	LMPTP block	DNMT1 block	SUMO1-SIM PPI	STEP inh
NC1=C(Br)C(=O)c2ncccc2C1=O	2	4	63*	-23	5
COc1ccc(CN2CCN(CCSc3ccc(C)cc3)CC2)c(OC)c1OC	-2	-1	2	1	0
CCCCCC(=O)Nc1nc(C)c(-c2csc(Nc3cc(Cl)ccc3C)n2)s1	6	1	-18	81*	0
Cc1n[nH]c(=O)nc1NCCN(C)C	-5	-4	11	1	14
Cc1nn(-c2ccccc2)c(C)c1NC(=O)COC(=O)Cc1cccc(C(F)(F)F)c1	-4	0	1	6	0
Oc1cc(Nc2ccncc2)cc2cccnc12	-14	56*	-4	-32	3
CCc1nnc(NC(=O)CCC(=O)NC2CC2)s1	-9	-1	2	2	0
CCCCn1nnnc1C(c1ccccc1)N1CCN(c2cccc(C)c2C)CC1 (configuration not stated)	.	5	.	3	.
CCCCN(C)C1=CC2=CC(=C(C#N)C#N)CCC2CC1 (configuration not stated)	-5	3	+	19	-271
COC(=O)C1=C(C)N(Cc2ccccc2)C(=NCc2ccccc2)N[C@H]1c1cccc(F)c1	0	0	3	-18	0
Cc1ccc(Nc2nc(C)cc(C)n2)c(Br)c1	-5	1	-1	2	2
COc1cc(C)c2c(c1C=O)Oc1c(c(C)c(O)c3c1C(O)OC3=O)OC2=O (configuration not stated)	10	-9	-21	78*	2
O=C(OCc1ccccc1)N1CCC2CC1c1ccc(N3CCNCC3)cc12 (configuration not stated)	.	0	2	-2	2
Cc1nn(CCc2nn[nH]n2)c2nc(C(F)(F)F)cc(C(F)(F)F)c12	-7	1	1	1	-6
C=C1CN(CC(=O)OC)S(=O)(=O)c2ccccc21	-1	0	4	-6	-5
O=C(Nc1cc(C(=O)Nc2ccccc2C(=O)O)cc(C(=O)Nc2ccccc2C(=O)O)c1)c1ccccc1	4	0	7	42*	18
O=C1C(=O)c2ccc(-c3ccccc3)cc2-c2ccccc21	-4	14	106*	41*	34
COc1cc(C2/C(=C(\O)c3ccc4c(c3)CC(C)O4)C(=O)C(=O)N2CC2CCCO2)cc(OC)c1OC (configuration not stated)	-9	-2	0	1	-3
COCCCNC(=O)c1csc([C@H]2C[C@H](O)[C@@H](CO)O2)n1	.	-1	-2	-3	0
COc1ccc(CNC[C@@H](CCCCN(C)Cc2ccc(OC)cc2)N2C[C@H](c3ccccc3)N(CCc3ccc(Cl)c(Cl)c3)C(=O)C2=O)cc1	27	57*	-7	-119	11
O=C(C[n+]1cccc2ccccc21)c1ccc(NC(=O)c2ccccc2)cc1	1	1	-2	-22	-2
Cc1ccc2nc3c(cc(C(=O)NCc4ccccc4)c(=N)n3CCCn3ccnc3)c(=O)n2c1	2	57*	13	-24	0
C=CC(=O)NCC1OCCc2ccccc21 (configuration not stated)	1	0	1	0	-2
CCCCN(C(=O)c1cc(-c2ccco2)nc2ccccc12)c1c(N)n(CCC)c(=O)[nH]c1=O	61*	9	53*	3	6
O=c1c2c3nc4ccccc4nc3n(Cc3ccccc3)c2ncn1Cc1ccco1	6	62*	39	-2	2
SMILES	Scp-1 inhibitor	LMPTP block	DNMT1 block	SUMO1-SIM PPI	STEP inh
COCCN=c1scc(-c2ccco2)n1/N=C/c1ccc(O)c(O)c1O	89*	73*	70*	19	8
CCN(CC)S(=O)(=O)c1cccc(NC(=O)COC(=O)/C=C/c2ccco2)c1	10	0	4	-3	-2
Cc1ccc(NC(=O)CSc2ccc(-c3ccco3)nn2)cc1	-7	-1	-4	-5	-2
Cc1cc(C)c(S(=O)(=O)/N=C2\C=C(Nc3ccc(C(=O)O)cc3)C(=O)c3ccccc32)c(C)c1	36	6	36	58*	6
CCC1CCCCN1CCCNC(=O)CCCOc1cc(=O)n(C)c2ccccc12 (configuration not stated)	-5	-1	6	1	-1
Cc1cc(C)c(C(=O)COC(=O)c2nn(C)c(=O)c3ccccc23)cc1C	-11	3	-3	-10	1
COc1ccc2nc(C)cc(N/N=C/c3ccccc3)c2c1	0	7	67*	-48	2
Cc1cc(C)cc(OCC(=O)N/N=C/c2ccco2)c1	-10	0	-1	-8	-2
CCC1(C)Cc2c(sc(NC(=S)NC(=O)c3ccccc3)c2C#N)CO1 (configuration not stated)	-3	52*	-5	-5	1
COc1cc([N+](=O)[O-])cc(/C=C2/SC(=S)N(Cc3ccccc3)C2=O)c1O	4	5	-14	64*	8
Cc1nc2ccc3nc(NC(=O)c4ccco4)sc3c2s1	25	0	6	54*	4
O=C1NN=C(CSc2n[nH]c(=S)s2)CS1	28	0	4	50*	-1
Cc1cccc(C(=O)NNC(=O)c2ccc(Br)cc2)c1	-1	-1	-1	-2	15
Cc1ccc(-c2ccc(CCC(=O)O)n2Cc2ccco2)cc1	-4	6	57*	2	-17
O=C(NCC(c1ccco1)N1CCN(c2ccccc2)CC1)C1CCCCC1 (configuration not stated)	.	0	0	-4	0
O=C1C=C(c2ccc3cc[nH]c3c2)C[C@@H](c2ccc3c(c2)OCO3)C1	67*	5	12	-7	0
CS(=O)(=O)c1ccc2c(c1)sc1nc(=O)c(/C=C3/C=CC(=O)C(O)=C3)c(N)n12	71*	30	11	-3	12
Cc1ccccc1C1=C/C(=C(\SS/C(C(=O)c2ccc(OCC(=O)O)c(Cl)c2Cl)=C2\C=C(c3ccccc3C)SS2)C(=O)c2ccc(OCC(=O)O)c(Cl)c2Cl)SS1	10	73*	47	116*	15
N=c1c(C(=O)NCc2ccco2)cc2c(=O)n3ccccc3nc2n1Cc1ccc(Cl)cc1	16	52*	23	4	5
CCCCc1cc(=O)oc2cc(C)cc(OCC(=O)NCc3ccccn3)c12	1	-1	1	4	-2
N=C1S/C(=C\c2ccc(-c3cccc(Cl)c3)o2)C(=O)N1c1nccs1	3	33	112*	23	2
O=C(NC1CCCC1)c1cnn2c(C(F)(F)F)cc(-c3ccc4c(c3)OCO4)nc12	-5	2	51*	-2	-1
Cc1noc(C)c1S(=O)(=O)Nc1ccc2c(c1)C(=O)N([C@H](C)CO)C[C@H](C)[C@@H](CN(C)C(=O)Nc1ccc3c(c1)OCO3)O2	76*	-1	12	1	-3
